From ChEMBL document CHEMBL4699415, “Synthesis and anti-HBV activity of carbocyclic nucleoside hybrids with salient features of entecavir and aristeromycin” (RSC Med Chem, 2020)

Experiments:
[1] = system: Hepatitis B virus; assay: Antiviral activity against Hepatitis B virus infected in human HepG2.2.15.7 assessed as reduction in HBV DNA level incubated for 9 days media replaced every 3 days once with test compound by RT-PCR analysis; type: functional, organism-based
How it was run: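 HepG2.2.15.7 cells, 1 × 10^4 per well, settled 24 h before exposure to a range of concentrations; drug-containing medium renewed every three days. At day nine, supernatant HBV DNA quantified by real-time PCR. IC50 is the concentration giving 50% inhibition of supernatant HBV DNA.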

[2] = Cytotoxicity against human HepG2.2.15.7 cells assessed as reduction in cell viability; type: cell-based
How it was run: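 HepG2.2.15.7 cells, 1 × 10^4 per well, seeded 24 h, then kept nine days with graded concentrations, medium with drug renewed every three days. Viability read by tetrazolium dye method. CC50 is the concentration reducing viable cells by 50%.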

Compound | IC50 [1] [µM] | CC50 [2] [µM]
C=C1[C@@H](n2ccc3c(N)ncnc32)[C@H](O)[C@H](O)[C@@]1(C)CO | > 100 | > 100
C=Cc1cn([C@@H]2C(=C)[C@](C)(CO)[C@@H](O)[C@H]2O)c2ncnc(N)c12 | > 100 | > 100
C=C1[C@@H](n2cc(Br)c3c(N)ncnc32)[C@H](O)[C@H](O)[C@@]1(C)CO | 8.3 | > 100
C=C1[C@@H](n2cc(F)c3c(N)ncnc32)[C@H](O)[C@H](O)[C@@]1(C)CO | > 100 | > 100
C#Cc1cn([C@@H]2C(=C)[C@](C)(CO)[C@@H](O)[C@H]2O)c2ncnc(N)c12 | 6.3 | > 100
C=C1[C@@H](n2cc(Cl)c3c(N)ncnc32)[C@H](O)[C@H](O)[C@@]1(C)CO | 22.9 | > 100
C=C1[C@@H](n2cc(I)c3c(N)ncnc32)[C@H](O)[C@H](O)[C@@]1(C)CO | 3.4 | 87.5
Nc1ncnc2c1ncn2[C@@H]1C[C@H](CO)[C@@H](O)[C@H]1O [ARISTEROMYCIN] | > 3 | > 3
C=C1[C@H](CO)[C@@H](O)C[C@@H]1n1cnc2c(=O)[nH]c(N)nc21 [ENTECAVIR] | 0.00018 | > 0.1
